Measurements published in ChEMBL document CHEMBL1133468, “New diarylmethylpiperazines as potent and selective nonpeptidic delta opioid receptor agonists with increased In vitro metabolic stability” (J Med Chem, 2000).

What was measured:
[1] = Maximal efficacy (Emax value); type: functional
Summary of the method: (§1)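 GTPγ35S binding on P2 membranes of HEK-293S cells stably expressing human δ receptor (9.7 pmol/mg protein). Filtration after 1 h. Stimulated binding set with 3 µM SNC-80. %Emax from 3-parameter logistic fit.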

Mu-type opioid receptor = Mu-type opioid receptor (Homo sapiens, UniProt P35372); assay: Binding affinity against cloned human Opioid receptor mu 1 using [125I]FK33824 as radioligand
Mu-type opioid receptor, sequence (P35372 whole entry): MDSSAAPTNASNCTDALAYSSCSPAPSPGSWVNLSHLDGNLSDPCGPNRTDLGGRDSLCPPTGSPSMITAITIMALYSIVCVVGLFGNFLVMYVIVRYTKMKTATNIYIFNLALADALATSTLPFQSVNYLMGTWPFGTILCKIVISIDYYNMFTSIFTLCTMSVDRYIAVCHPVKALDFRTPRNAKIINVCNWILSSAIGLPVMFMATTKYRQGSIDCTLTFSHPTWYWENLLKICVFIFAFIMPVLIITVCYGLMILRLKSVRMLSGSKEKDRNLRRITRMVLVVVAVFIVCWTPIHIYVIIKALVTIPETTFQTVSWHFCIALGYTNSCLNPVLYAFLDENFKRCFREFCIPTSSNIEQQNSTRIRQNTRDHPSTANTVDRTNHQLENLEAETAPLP

[2] = target: T1, Delta-type opioid receptor (Homo sapiens, UniProt P41143); assay: Binding affinity against human opioid receptor delta 1 using [125I]-[D-Ala2]-deltorphin II as radioligand
T1 sequence (P41143 whole entry): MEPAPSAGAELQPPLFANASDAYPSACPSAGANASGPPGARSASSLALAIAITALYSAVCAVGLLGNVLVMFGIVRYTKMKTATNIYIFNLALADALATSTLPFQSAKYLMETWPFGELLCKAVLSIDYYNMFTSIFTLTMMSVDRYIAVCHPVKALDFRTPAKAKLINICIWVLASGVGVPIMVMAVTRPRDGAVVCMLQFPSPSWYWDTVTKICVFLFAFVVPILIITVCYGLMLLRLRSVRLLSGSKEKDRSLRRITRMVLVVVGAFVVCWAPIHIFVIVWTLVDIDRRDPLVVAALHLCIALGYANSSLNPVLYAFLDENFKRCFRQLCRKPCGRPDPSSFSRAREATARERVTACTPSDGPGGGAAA

[3] = target: Kappa-type opioid receptor (Homo sapiens, UniProt P41145); assay: Binding affinity against cloned human Opioid receptor kappa 1 using [125I]-D-Pro10-dynorphin A[1-11] as radioligand
Kappa-type opioid receptor, sequence (P41145 whole entry): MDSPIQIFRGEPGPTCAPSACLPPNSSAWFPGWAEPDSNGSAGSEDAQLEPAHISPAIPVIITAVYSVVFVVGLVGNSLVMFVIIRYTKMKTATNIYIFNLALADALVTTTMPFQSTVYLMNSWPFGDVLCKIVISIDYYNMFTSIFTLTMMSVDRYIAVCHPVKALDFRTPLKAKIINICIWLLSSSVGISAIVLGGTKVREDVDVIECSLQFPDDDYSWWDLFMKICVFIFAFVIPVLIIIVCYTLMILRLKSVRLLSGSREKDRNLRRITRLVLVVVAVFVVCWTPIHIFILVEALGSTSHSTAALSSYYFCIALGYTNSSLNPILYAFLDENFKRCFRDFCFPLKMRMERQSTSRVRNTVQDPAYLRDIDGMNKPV

[4] = target: T1, Delta-type opioid receptor; assay: Agonist potency was measured using GTP gamma-[35S] binding assay
[5] = Metabolic stability at a concentration of 10 uM in rat liver microsomes after 1 hr incubation; type: ADME
Summary of the method: (§2)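 Substrate at 10 or 100 µM final (1% DMSO) with rat liver microsomes (0.4 mg/mL protein), 1 mM NADPH, 100 mM phosphate pH 7.4, 37 °C with gentle shaking, in duplicate. Reaction started by NADPH and stopped at 0 and 60 min with ice-cold acetonitrile. After centrifugation, supernatant analysed by LC-MS for % parent remaining. Controls omitted microsomes or NADPH.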

[6] = Metabolic stability at a concentration of 100 uM in rat liver microsomes after 1 hr incubation; type: ADME; summary of the method: as §2
[7] = Emax value was determined; summary of the method: as §1

| Compound | Emax [1] [%] | IC50 (Mu-type opioid receptor) [nM] | IC50 [2] [nM] | IC50 [3] [nM] | EC50 [4] [nM] | remaining at 1 h, 10 µM [5] [%] | remaining at 1 h, 100 µM [6] [%] | Emax [7] [%] |
| --- | --- | --- | --- | --- | --- | --- | --- | --- |
| CCN(CC)C(=O)c1ccc(C(c2ccc(Cl)cc2)N2CCNCC2)cc1 (centres undefined) | 107 | 5330 | 19.3 | > 10000 | 113 | – | – | – |
| CCN(CC)C(=O)c1ccc(C(c2ccccc2)N2CCNCC2)cc1 (centres undefined) | 104 | – | – | – | – | 60 | 89 | – |
| CCNC(=O)c1ccc(C(c2ccccc2)N2CCNCC2)cc1 (centres undefined) | – | – | 175 | – | – | – | – | – |
| O=C(O)c1ccc(C(c2ccccc2)N2CCNCC2)cc1 (centres undefined) | – | – | 410 | – | – | – | – | – |
| CCN(CC)S(=O)(=O)c1ccc(C(c2ccccc2)N2CCNCC2)cc1 (centres undefined) | 110 | – | 37.9 | – | 635 | – | – | – |
| N#Cc1ccc(C(c2ccccc2)N2CCNCC2)cc1 (centres undefined) | – | – | 1290 | – | – | – | – | – |
| C=CCN1CCN(C(c2ccccc2)c2ccc(C(=O)N(CC)CC)cc2)CC1 (centres undefined) | 109 | 5060 | 15.9 | 7570 | 33 | – | – | – |
| CC(=O)c1ccc(C(c2ccccc2)N2CCNCC2)cc1 (centres undefined) | – | – | 1050 | – | – | – | – | – |
| CCN(CC)C(=O)c1ccc(C(c2ccccc2)N(C)CCNC)cc1 (centres undefined) | – | 6970 | 91.6 | > 10000 | – | – | – | – |
| CCN(CC)C(=O)c1ccc(C(c2ccccc2)N2CCCCC2)cc1 (centres undefined) | – | – | 2230 | – | – | – | – | – |
| CCN(CC)C(=O)c1ccc(C(c2ccccc2)N2CCN(C(C)=O)CC2)cc1 (centres undefined) | – | – | > 2000 | – | – | – | – | – |
| CCN(CC)C(=O)c1ccc(C(c2ccccc2)N2CCN(C)CC2)cc1 (centres undefined) | 58 | > 10000 | 40.4 | 6970 | 211 | – | – | – |
| NC(=O)c1ccc(C(c2ccccc2)N2CCNCC2)cc1 (centres undefined) | – | – | 509 | – | – | – | – | – |
| CCN(CC)C(=O)c1ccc(C(c2ccc(C)cc2)N2CCNCC2)cc1 (centres undefined) | 84 | 7090 | 8.42 | > 10000 | 78.1 | – | – | – |
| CCN(CC)C(=O)c1ccc(C(c2ccc3ncccc3c2)N2CCNCC2)cc1 (centres undefined) | – | – | 61.6 | – | – | – | – | – |
| CCN(CC)C(=O)c1ccc(C(c2ccccc2)C2CCNCC2)cc1 (centres undefined) | 97 | > 10000 | – | > 10000 | – | – | – | – |
| C=CCN1C[C@H](C)N([C@H](c2ccc(C(=O)N(CC)CC)cc2)c2cccc(OC)c2)C[C@H]1C | 100 | – | – | – | – | – | – | – |
| CN1CCc2cc(-c3ccc(C(c4ccccc4)N4CCNCC4)cc3)ccc2C1=O (centres undefined) | – | – | 1650 | – | – | – | – | – |
| CCN(CC)C(=O)c1ccc(C(c2ccccc2)N2CCCNCC2)cc1 (centres undefined) | 96 | 2290 | 19.6 | 4530 | 303 | – | – | – |
| CCN(CC)C(=O)c1ccc(C(c2ccc3cc[nH]c3c2)N2CCNCC2)cc1 (centres undefined) | 105 | 2220 | 6.81 | 3970 | 44.9 | – | – | – |
| CCN(CC)C(=O)c1ccc(C(c2ccnc3ccccc23)N2CCNCC2)cc1 (centres undefined) | – | – | 132 | – | – | – | – | – |
| COC(=O)c1ccc(C(c2ccccc2)N2CCNCC2)cc1 (centres undefined) | – | – | 307 | – | – | – | – | – |

| Compound | Emax [1] [%] | IC50 (Mu-type opioid receptor) [nM] | IC50 [2] [nM] | IC50 [3] [nM] | EC50 [4] [nM] | remaining at 1 h, 10 µM [5] [%] | remaining at 1 h, 100 µM [6] [%] | Emax [7] [%] |
| --- | --- | --- | --- | --- | --- | --- | --- | --- |
| CCC(CC)C(=O)c1ccc(C(c2ccccc2)N2CCNCC2)cc1 (centres undefined) | – | – | 100 | – | – | – | – | – |
| C=CCN1C[C@H](C)N([C@H](c2ccc(C(=O)N(CC)CC)cc2)c2cccc(O)c2)C[C@H]1C | 98 | 2.1 | – | 20 | 0.12 | 4 | 59 | – |
| CCN(CC)C(=O)c1ccc(C(c2ccccc2)N2CCOCC2)cc1 (centres undefined) | – | – | > 10000 | – | – | – | – | – |
| CC(C)(O)c1ccc(C(c2ccccc2)N2CCNCC2)cc1 (centres undefined) | – | – | 406 | – | – | – | – | – |
| CCN(CC)C(=O)c1ccc(C(c2ccccc2)N2CCN(CC3CC3)CC2)cc1 (centres undefined) | – | 2400 | 35.3 | > 5600 | – | – | – | – |
| CCN(CC)C(=O)c1ccc(C(c2cccc3ccccc23)N2CCNCC2)cc1 (centres undefined) | 99 | 777 | 2.36 | 4910 | 18 | – | – | – |
| CCN(CC)C(=O)c1ccc(C(c2cccc(F)c2)N2CCNCC2)cc1 (centres undefined) | 97 | 5650 | 4.5 | > 10000 | 53.3 | – | – | – |
| CCN(CC)C(=O)c1ccc(C(c2cccc(OC)c2)N2CCNCC2)cc1 (centres undefined) | 109 | 5290 | 24.8 | > 10000 | 42 | – | – | – |
| CCN(CC)C(=O)c1ccc(C(c2cccc3cccnc23)N2CCNCC2)cc1 (centres undefined) | 104 | 632 | 0.51 | 7020 | 3.6 | 52 | 83 | – |
| CCN(CC)C(=O)c1ccc(C(c2ccc3cccnc3c2)N2CCNCC2)cc1 (centres undefined) | – | 1020 | 1.1 | 3160 | 6.86 | – | – | 100 |
| CN(C)C(=O)c1ccc(C(c2ccccc2)N2CCNCC2)cc1 (centres undefined) | – | – | 60.4 | – | – | – | – | – |
| CCN(CC)C(=O)c1ccc(C(c2ccc3ccccc3c2)N2CCNCC2)cc1 (centres undefined) | 110 | 2680 | 7.63 | > 10000 | 50 | – | – | – |
| CCN(CC)C(=O)c1ccc(C(C2CCCCC2)N2CCNCC2)cc1 (centres undefined) | – | 185 | 98.4 | 724 | – | – | – | – |
| CCN(CC)C(=O)c1ccc(C(c2cccc(OC)c2)N2CC(C)NCC2(C)C)cc1 (centres undefined) | 94 | 284 | 53.3 | > 10000 | 273 | – | – | – |
| CCN(CC)C(=O)c1ccc(C(c2cccc(OC)c2)N2CC(C)(C)NCC2C)cc1 (centres undefined) | 100 | 620 | 8.44 | > 10000 | 10.4 | – | – | – |
| CCN(CC)C(=O)c1ccc(C(c2cccc3c2OC(C)(C)C3)N2CCNCC2)cc1 (centres undefined) | 101 | 785 | 1.15 | > 7600 | 7.1 | 43 | 93 | – |
| CCN(CC)C(=O)c1ccc(C(c2ccc(OC)cc2)N2CCNCC2)cc1 (centres undefined) | 90 | 4540 | 8.13 | > 10000 | 187 | – | – | – |
| CCN(CC)C(=O)c1ccc(C(c2cccc3cnccc23)N2CCNCC2)cc1 (centres undefined) | 106 | 1480 | 4.11 | > 10000 | 54.6 | – | – | – |
| CCCCN1CCN(C(c2ccccc2)c2ccc(C(=O)N(CC)CC)cc2)CC1 (centres undefined) | – | 486 | 28.6 | > 10000 | – | – | – | – |
| CCN(CC)Cc1ccc(C(c2ccccc2)N2CCNCC2)cc1 (centres undefined) | – | – | 555 | – | – | – | – | – |
| c1ccc(C(c2ccc(-c3nnn[nH]3)cc2)N2CCNCC2)cc1 (centres undefined) | – | – | 250 | – | – | – | – | – |
